Data on four molecules can be found in ChEMBL document CHEMBL3046238, “Synthesis and biological activity evaluation of 1,2,3-thiadiazole derivatives as potential elicitors with highly systemic acquired resistance” (2009).

Format in all cases: functional
The test system of assay [1] is Tobacco mosaic virus. The assay is described as follows: Induction of systemic acquired resistance against Tobacco mosaic virus (TMV) in tobacco plants exposed to 2000 ug/mL compound through irrigation based soil treatment followed by 7 days culture under green house conditions assessed as inhibition of viral growth in leaves infected with Tobacco mosaic virus (TMV) measured 72 hr post viral infection by half-leaf juice rubbing method. Also on record: scale not given: the % may be the effect or the level left. The method in brief: (§1)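 Tobacco plants received compound by leaf spray or by soil irrigation, with double-distilled water as CK. Newly grown leaves were then rub-inoculated with TMV (5.88×10-2 μg/mL), and plants were kept at 25 °C for 72 h. Lesions on inoculated leaves were counted. Inhibition = (CK−A)/CK×100 from mean lesion numbers versus control.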

The test system of assay [2] is Tobacco mosaic virus. In words: Induction of systemic acquired resistance against Tobacco mosaic virus (TMV) in tobacco plants exposed to 50 ug/mL compound through irrigation based soil treatment followed by 7 days culture under green house conditions assessed as inhibition of viral growth in leaves infected with Tobacco mosaic virus (TMV) measured 72 hr post viral infection by half-leaf juice rubbing method. Also on record: scale not given: the % may be the effect or the level left. The method in brief: as §1

The test system of assay [3] is Tobacco mosaic virus. The assay is described as follows: Induction of systemic acquired resistance against Tobacco mosaic virus (TMV) in tobacco plants exposed to 100 ug/mL compound through irrigation based soil treatment followed by 7 days culture under green house conditions assessed as inhibition of viral growth in leaves infected with Tobacco mosaic virus (TMV) measured 72 hr post viral infection by half-leaf juice rubbing method. Further details: scale not given: the % may be the effect or the level left. Put shortly:
as §1

Assay [4] concerns Tobacco mosaic virus. The assay is described as follows: Induction of systemic acquired resistance against Tobacco mosaic virus (TMV) in tobacco plants exposed to 500 ug/mL compound through irrigation based soil treatment followed by 7 days culture under green house conditions assessed as inhibition of viral growth in leaves infected with Tobacco mosaic virus (TMV) measured 72 hr post viral infection by half-leaf juice rubbing method. Further details: scale not given: the % may be the effect or the level left. The method in brief:
as §1

For assay [5], the system named is Tobacco mosaic virus. The assay is described as follows: Induction of systemic acquired resistance against Tobacco mosaic virus (TMV) in tobacco plants exposed to 1000 ug/mL compound through irrigation based soil treatment followed by 7 days culture under green house conditions assessed as inhibition of viral growth in leaves infected with Tobacco mosaic virus (TMV) measured 72 hr post viral infection by half-leaf juice rubbing method. Further details: scale not given: the % may be the effect or the level left. Put shortly: as §1

Assay [6] has as its system Tobacco mosaic virus. The assay is described as follows: Induction of systemic acquired resistance against Tobacco mosaic virus (TMV) in tobacco plants exposed to 2000 ug/mL compound through leaf spray followed by 7 days culture under green house conditions assessed as inhibition of viral growth in leaves infected with Tobacco mosaic virus (TMV) measured 72 hr post viral infection by half-leaf juice rubbing method. Further details: scale not given: the % may be the effect or the level left. The method in brief:
as §1

Assay [7] deals with Tobacco mosaic virus. In words: Induction of systemic acquired resistance against Tobacco mosaic virus (TMV) in tobacco plants exposed to 50 ug/mL compound through leaf spray followed by 7 days culture under green house conditions assessed as inhibition of viral growth in leaves infected with Tobacco mosaic virus (TMV) measured 72 hr post viral infection by half-leaf juice rubbing method. Also on record: scale not given: the % may be the effect or the level left. The method in brief: as §1

In assay [8] the test system is Tobacco mosaic virus. The assay is described as follows: Antiviral activity against Tobacco mosaic virus (TMV) infected tobacco leaves exposed to 2000 ug/mL for 20 min assessed as inhibition of viral growth measured 72 hr post compound treatment compound by half-leaf juice rubbing method. Put shortly:
(§2)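 Half-leaf method on tobacco. A fresh leaf from a plant at the 5-6 leaf age was rub-inoculated with TMV (5.88×10-2 μg/mL) and cut along the main vein. One half was immersed in compound solution and the other in double-distilled water, each for 20 min. Halves were kept at 25 °C and 100% humidity for 72 h, then lesions were counted. Three replicates were run. Inhibition = (CK−A)/CK×100 from mean lesion numbers.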

In assay [9] the test system is Tobacco mosaic virus. The assay is described as follows: Antiviral activity against Tobacco mosaic virus (TMV) infected tobacco leaves exposed to 1000 ug/mL for 20 min assessed as inhibition of viral growth measured 72 hr post compound treatment compound by half-leaf juice rubbing method. Put shortly: as §2
The subject of assay [10] is Tobacco mosaic virus. In words: Induction of systemic acquired resistance against Tobacco mosaic virus (TMV) in tobacco plants exposed to 100 ug/mL compound through leaf spray followed by 7 days culture under green house conditions assessed as inhibition of viral growth in leaves infected with Tobacco mosaic virus (TMV) measured 72 hr post viral infection by half-leaf juice rubbing method. Also on record: scale not given: the % may be the effect or the level left. Put shortly: as §1

The test system of assay [11] is Tobacco mosaic virus. The assay is described as follows: Induction of systemic acquired resistance against Tobacco mosaic virus (TMV) in tobacco plants exposed to 500 ug/mL compound through leaf spray followed by 7 days culture under green house conditions assessed as inhibition of viral growth in leaves infected with Tobacco mosaic virus (TMV) measured 72 hr post viral infection by half-leaf juice rubbing method. Also on record: scale not given: the % may be the effect or the level left. The method in brief: as §1

Assay [12] concerns Tobacco mosaic virus. In words: Induction of systemic acquired resistance against Tobacco mosaic virus (TMV) in tobacco plants exposed to 1000 ug/mL compound through leaf spray followed by 7 days culture under green house conditions assessed as inhibition of viral growth in leaves infected with Tobacco mosaic virus (TMV) measured 72 hr post viral infection by half-leaf juice rubbing method. Also on record: scale not given: the % may be the effect or the level left. The method in brief:
as §1

Assay [13] concerns Tobacco mosaic virus. The assay is described as follows: In vivo antiviral activity against Tobacco mosaic virus (TMV) infected tobacco leaves exposed to 2000 ug/mL for 20 min assessed as inhibition of viral growth measured 72 hr post compound treatment compound by half-leaf juice rubbing method. Put shortly:
as §2

Assay [14] deals with Tobacco mosaic virus. The assay is described as follows: In vivo antiviral activity against Tobacco mosaic virus (TMV) infected tobacco leaves exposed to 50 ug/mL for 20 min assessed as inhibition of viral growth measured 72 hr post compound treatment compound by half-leaf juice rubbing method. The method in brief: as §2
Assay [15] deals with Tobacco mosaic virus. The assay is described as follows: In vivo antiviral activity against Tobacco mosaic virus (TMV) infected tobacco leaves exposed to 1000 ug/mL for 20 min assessed as inhibition of viral growth measured 72 hr post compound treatment compound by half-leaf juice rubbing method. Put shortly: as §2
In assay [16] the test system is Tobacco mosaic virus. In words: In vivo antiviral activity against Tobacco mosaic virus (TMV) infected tobacco leaves exposed to 500 ug/mL for 20 min assessed as inhibition of viral growth measured 72 hr post compound treatment compound by half-leaf juice rubbing method. Put shortly: as §2
Assay [17] concerns Tobacco mosaic virus. The assay is described as follows: In vivo antiviral activity against Tobacco mosaic virus (TMV) infected tobacco leaves exposed to 100 ug/mL for 20 min assessed as inhibition of viral growth measured 72 hr post compound treatment compound by half-leaf juice rubbing method. Put shortly: as §2
Assay [18] relates to Tobacco mosaic virus. The assay is described as follows: Antiviral activity against Tobacco mosaic virus (TMV) infected tobacco leaves exposed to 500 ug/mL for 20 min assessed as inhibition of viral growth measured 72 hr post compound treatment compound by half-leaf juice rubbing method. Put shortly:
as §2

The subject of assay [19] is Tobacco mosaic virus. The assay is described as follows: Antiviral activity against Tobacco mosaic virus (TMV) infected tobacco leaves exposed to 100 ug/mL for 20 min assessed as inhibition of viral growth measured 72 hr post compound treatment compound by half-leaf juice rubbing method. The method in brief: as §2
For assay [20], the system named is Tobacco mosaic virus. In words: Antiviral activity against Tobacco mosaic virus (TMV) infected tobacco leaves exposed to 50 ug/mL for 20 min assessed as inhibition of viral growth measured 72 hr post compound treatment compound by half-leaf juice rubbing method. Put shortly: as §2
Assay [21] concerns Puccinia triticina. The assay is described as follows: Antifungal activity against Puccinia triticina inoculated on 500 ug/mL compound pre-treated wheat plants with 3 to 5 leaves assessed as growth inhibition. Put shortly:
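Healthy wheat plants at the 3-5 leaf stage were sprayed with compound (500 μg/mL) and then inoculated with spores. Inhibition percentage was calculated against the corresponding spore stack.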

Assay [22] has as its system Tobacco mosaic virus. The assay is described as follows: Induction of systemic acquired resistance against Tobacco mosaic virus (TMV) in tobacco plants exposed to 10 ug/mL compound through irrigation based soil treatment followed by 7 days culture under green house conditions assessed as inhibition of viral growth in leaves infected with Tobacco mosaic virus (TMV) measured 72 hr post viral infection by half-leaf juice rubbing method. Also on record: scale not given: the % may be the effect or the level left. The method in brief: (§3)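 Tobacco plants receive compound either as leaf spray or as soil irrigation. Newly grown leaves are then rubbed with TMV (5.88 × 10-2 μg/mL). Plants are held 72 h at 25 °C and viral lesions are counted. Inhibition ratio = (CK − A)/CK × 100, from mean lesion numbers versus control. Water is CK; tiadinil and BTH are positive controls.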

The test system of assay [23] is Tobacco mosaic virus. In words: Induction of systemic acquired resistance against Tobacco mosaic virus (TMV) in tobacco plants exposed to 10 ug/mL compound through leaf spray followed by 7 days culture under green house conditions assessed as inhibition of viral growth in leaves infected with Tobacco mosaic virus (TMV) measured 72 hr post viral infection by half-leaf juice rubbing method. Further details: scale not given: the % may be the effect or the level left. Put shortly:
as §3

The subject of assay [24] is Tobacco mosaic virus. In words: In vivo antiviral activity against Tobacco mosaic virus (TMV) infected tobacco leaves exposed to 10 ug/mL for 20 min assessed as inhibition of viral growth measured 72 hr post compound treatment compound by half-leaf juice rubbing method.
For assay [25], the system named is Tobacco mosaic virus. In words: Antiviral activity against Tobacco mosaic virus (TMV) infected tobacco leaves exposed to 10 ug/mL for 20 min assessed as inhibition of viral growth measured 72 hr post compound treatment compound by half-leaf juice rubbing method. The method in brief:
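Direct (in vitro) anti-TMV test by half-leaf method. A tobacco leaf at 5-6 leaf age is rubbed with TMV (5.88 × 10-2 μg/mL) and cut along the main vein. One half is immersed in compound and the other in double-distilled water for 20 min. Halves are kept 72 h at 25 °C and 100% humidity, then lesions are counted. Inhibition is derived from mean lesion numbers on the two halves. Triplicates; DHT is the positive control.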

Assay [26] relates to Puccinia triticina. The assay is described as follows: Antifungal activity against Puccinia triticina inoculated on 100 ug/mL compound pre-treated wheat plants with 3 to 5 leaves assessed as growth inhibition.

Structures are written as SMILES.

As to `CC(N)CC(=O)O` (stereo not given), the Activity came to 80% in the assay with Tobacco mosaic virus [1]; 46% in the assay on Tobacco mosaic virus [2]; 54% with Tobacco mosaic virus [3]; 72% with Tobacco mosaic virus [4]; 80% in the assay with Tobacco mosaic virus [5]; 65% with Tobacco mosaic virus [6]. The Activity is on record as 0% in the assay on Tobacco mosaic virus [7], 30% in the assay with Tobacco mosaic virus [10], 50% in the assay with Tobacco mosaic virus [11] and 55% in the assay with Tobacco mosaic virus [12]. In addition, the “growth inhibition (GI)” value with Tobacco mosaic virus [8] is on record as 5%; with Tobacco mosaic virus [9], 0%; in the assay on Tobacco mosaic virus [13] it was 8%; with Tobacco mosaic virus [14] it was 0%; in the assay on Tobacco mosaic virus [15] it was 10%; with Tobacco mosaic virus [16], 5%. Further, the “growth inhibition (GI)” value in the assay on Tobacco mosaic virus [17] came to 9%; in the assay on Tobacco mosaic virus [18], 7%; with Tobacco mosaic virus [19] it was 4%; with Tobacco mosaic virus [20] it was 0%.

Consider `CSC(=O)c1cccc2nnsc12` [ACIBENZOLAR-S-METHYL], for which the “growth inhibition (GI)” value in the assay on Puccinia triticina [21] turned out to be 0%; in the assay on Tobacco mosaic virus [9], 8%; in the assay with Tobacco mosaic virus [24], 6%; in the assay with Tobacco mosaic virus [25] it was 0%; in the assay on Tobacco mosaic virus [14], 15%; with Tobacco mosaic virus [16], 8%. For the same molecule, the “growth inhibition (GI)” value turned out to be 10% in the assay with Tobacco mosaic virus [17], 4% in the assay on Tobacco mosaic virus [18], 2% with Tobacco mosaic virus [19] and 0% with Tobacco mosaic virus [20]. For the same molecule, the Activity in the assay with Tobacco mosaic virus [22] stood at 63%; in the assay with Tobacco mosaic virus [2], 92%; in the assay with Tobacco mosaic virus [3] it was 96%; in the assay on Tobacco mosaic virus [4] it was 95%; in the assay on Tobacco mosaic virus [5], 98%; with Tobacco mosaic virus [23] it was 50%. Further, the Activity was 92% in the assay with Tobacco mosaic virus [7], 95% in the assay on Tobacco mosaic virus [10], 95% in the assay with Tobacco mosaic virus [11] and 97% in the assay on Tobacco mosaic virus [12].

As to `O=C(O)c1cccc2nnsc12` [1,2,3-benzothia-diazole-7-carboxylic acid], the Activity in the assay on Tobacco mosaic virus [1] turned out to be 2%; in the assay with Tobacco mosaic virus [2] it was 10%; in the assay with Tobacco mosaic virus [3], 0%; in the assay with Tobacco mosaic virus [4], 5%; in the assay on Tobacco mosaic virus [5] it was 8%; in the assay with Tobacco mosaic virus [6], 12%. The Activity worked out at 3% with Tobacco mosaic virus [7], 0% in the assay on Tobacco mosaic virus [10], 5% with Tobacco mosaic virus [11] and 8% with Tobacco mosaic virus [12]. The “growth inhibition (GI)” value with Tobacco mosaic virus [8] stood at 8%; in the assay on Tobacco mosaic virus [9], 6%; with Tobacco mosaic virus [14], 0%; in the assay with Tobacco mosaic virus [15] it was 18%; in the assay with Tobacco mosaic virus [16] it was 5%; in the assay with Tobacco mosaic virus [17], 8%. Besides, the “growth inhibition (GI)” value was 3% in the assay with Tobacco mosaic virus [18], 5% with Tobacco mosaic virus [19] and 7% in the assay on Tobacco mosaic virus [20].

As for `N#Cc1c(Cl)c(Cl)c(Cl)c(C#N)c1Cl` [CHLOROTHALONIL], in the assay with Puccinia triticina [26], the “growth inhibition (GI)” value amounted to 100%.
